Reference: ChEMBL document CHEMBL1122838, “GABA agonists. Resolution, absolute stereochemistry, and enantioselectivity of (S)-(+)- and (R)-(-)-dihydromuscimol” (J Med Chem, 1985)
Activity calls are given as the source filed them. The rule behind the calls is not given here.

Tests used:
[1] = molecular target: Gamma-aminobutyric acid receptor subunit gamma-1 (Rattus norvegicus, UniProt P23574); assay: In vitro inhibition of [3H]GABA binding to Gamma-aminobutyric acid receptor of rat brain synaptic membranes; format: cell membranes, Membrane
Sequence of Gamma-aminobutyric acid receptor subunit gamma-1 (P23574 whole entry): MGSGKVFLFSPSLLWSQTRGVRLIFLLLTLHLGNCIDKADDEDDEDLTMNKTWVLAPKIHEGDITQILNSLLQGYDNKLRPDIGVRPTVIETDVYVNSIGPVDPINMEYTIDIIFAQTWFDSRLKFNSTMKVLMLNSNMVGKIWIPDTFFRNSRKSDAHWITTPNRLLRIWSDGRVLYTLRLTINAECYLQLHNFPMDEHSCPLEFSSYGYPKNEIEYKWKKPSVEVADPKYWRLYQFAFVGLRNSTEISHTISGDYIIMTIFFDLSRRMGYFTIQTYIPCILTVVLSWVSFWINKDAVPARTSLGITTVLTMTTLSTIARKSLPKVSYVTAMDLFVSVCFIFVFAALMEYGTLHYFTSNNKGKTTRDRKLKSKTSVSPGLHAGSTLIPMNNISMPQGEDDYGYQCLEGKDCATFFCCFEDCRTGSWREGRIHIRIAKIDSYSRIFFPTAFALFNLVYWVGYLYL

[2] = test system: Felis catus; assay: BMC-sensitive inhibitory effect on cat spinal neurons relative to that of GABA was expressed in vivo as relative potency; Greater activity; format: functional, organism-based
[3] = molecular target: GABA-A receptor; anion channel; assay: In vitro inhibition of [3H]THIP binding to Gamma-aminobutyric acid receptor in rat brain synaptic membranes; format: cell membranes, Membrane
In short: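 Radioligand 0.005 μM [3H]THIP; rat cortical synaptic membranes (0.8–1.2 mg protein) in 0.05 M Tris-citrate pH 7.1, triplicate, 15 min at 4 °C, analogue up to 100 μM. IC50 derived from displacement; three experiments averaged per concentration.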

[4] = molecular target: T1, GABA transporter (Rattus norvegicus, UniProt P31647+P23978+P31646+P48056); format: functional, cell membranes, Brain, Membrane
[5] = molecular target: GABA-A receptor; anion channel; assay: In vitro inhibition of [3H]P4S binding to Gamma-aminobutyric acid receptor of rat brain synaptic membranes; format: cell membranes, Membrane
[6] = test system: Felis catus; assay: BMC-sensitive inhibitory effect on cat spinal neurons relative to that of GABA was expressed in vivo as relative potency; Less activity; format: functional, organism-based
[7] = molecular target: GABA-A receptor; anion channel; assay: In vitro inhibition of [3H]GABA binding to rat brain synaptic membranes; format: cell membranes, Membrane
In short: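 Rat cerebral cortex synaptic membranes (0.8–1.2 mg protein) incubated in triplicate 15 min at 4 °C in 0.05 M Tris-citrate pH 7.1 with 0.005 μM [3H]GABA and analogue (up to 100 μM). Displacement used to derive IC50; each concentration mean of three experiments.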

[8] = molecular target: T1, GABA transporter; assay: In vitro inhibition of GABA uptake in rat brain synaptosomes
[9] = test system: Felis catus; assay: In vivo BMC-sensitive inhibitory effect on cat spinal neurons relative to that of GABA; Equal activity; format: functional, organism-based

Compound | IC50 [1] | Relative potency [2] | IC50 [3] | IC50 [4] | IC50 [5] | Relative potency [6] | IC50 [7] | IC50 [8] | Relative potency [9]
NC[C@@H]1CC(=O)NO1 | 4 nM | Active | 3 nM | > 500000 nM | 8 nM |  |  |  | 
NC[C@H]1CC(O)=NO1 | 250 nM |  | 140 nM |  | 540 nM |  |  |  | 
NC[C@H](O)CC(=O)O |  |  | 300 nM |  | 1900 nM | Partially active | 1000 nM | 67000 nM | 
NC[C@@H](O)CC(=O)O | 400 nM |  | 200 nM | 29000 nM | 900 nM | Partially active |  |  | 
NCc1cc(=O)[nH]o1 [MUSCIMOL] | 6 nM |  | 5 nM |  | 6 nM |  |  |  | 
NCc1cc(O)no1 [MUSCIMOL] |  | Active |  | 320000 nM |  |  |  |  | 
NC[C@H]1CC(=O)NO1 |  |  |  |  |  |  |  | 70000 nM | Active
NCC1CC(=O)NO1 (racemic) |  | Active | 5 nM | 130000 nM | 18 nM |  | 8 nM |  | 
